For 2 molecules, Activity, IC50 and inhibition results are on record in ChEMBL document CHEMBL1157324, “Lophocladines, bioactive alkaloids from the red alga Lophocladia sp” (J Nat Prod, 2006).

The term IC50 denotes the midpoint of a concentration-inhibition curve. A low value points to inhibition by little substance. The term inhibition denotes the relative decrease from the control value, in per cent. High values mean a strong effect, low ones a weak effect.

One assay deals with N2a. Briefly: Cytotoxicity against mouse Neuro2a cells at 45 uM after 48 hrs by MTT assay. It counts as functional, cell-based. The gist of the method:
(§1)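 Cells grown in RPMI-1640 with L-glutamine, 1 mM pyruvate, penicillin/streptomycin, 0.2% bicarbonate and 10% FBS, seeded at 6000 cells/well. After 24 h, compound in DMSO diluted into serum-free medium was added (DMSO under 1% final), as a single screening concentration or a dilution series. Viability by MTT reduction after 48 h.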
(In general: Formazan colour is commonly taken as a measure of viable cells.)

Assay [1] deals with MDA-MB-435. The experiment in a line: Cytotoxicity against human MDA-MB-435 cells after 48 hrs by SRB assay. It counts as functional, cell-based. The conditions noted are these: MDA-MB-435, 48 h. The gist of the method:
(§2)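 MDA-MB-435 cells grown in IMEM with 10% FBS, attached 24 h in 96-well plates, then exposed 48 h to compound or EtOH vehicle. Fixed with 10% TCA at 4 °C for 1 h, stained with 0.4% SRB for 30 min, washed with 1% HOAc, solubilised in 10 mM Tris. Absorbance read at 560 nm. IC50 taken from linear portion of log dose-response curves.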

Assay [2] has as its system NCI-H460. The experiment in a line: Cytotoxicity against human NCI-H460 cells after 48 hrs by MTT assay. It counts as functional, cell-based. The conditions noted are these: NCI-H460, 48 h. The gist of the method:
as §1

Assay [3] deals with NCI-H460. Briefly: Induction of morphological changes in human NCI-H460 cells at 13.5 uM after 24 hrs. It counts as functional, cell-based.
For assay [4], the system named is NCI-H460. Briefly: Induction of morphological changes in human NCI-H460 cells at 13.5 uM after 6 days. It is filed as functional.
The test system of assay [5] is A10. Briefly: Induction of microtubule depolymerization in rat A10 cells at 45 uM after 24 hrs by indirect immunofluorescence technique. It is filed as functional. The conditions noted are these: A10, 24 h. The gist of the method:
(§3)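 A-10 cells on glass coverslips in Basal Medium Eagle with 10% FBS, treated 18-24 h. Methanol-fixed, blocked with 10% calf serum, probed with monoclonal β-tubulin antibody then FITC sheep anti-mouse secondary for 1 h. Nuclei stained with 0.1 μg/mL DAPI. Examined by fluorescence microscopy.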

The subject of assay [6] is A10. Briefly: Induction of microtubule depolymerization in rat A10 cells at 113 uM after 24 hrs by indirect immunofluorescence technique. It is filed as functional, cell-based. In short, it runs like this: as §3
Assay [7] deals with A10. Briefly: Induction of nucleus breakdown into micronuclei in rat A10 cells. It counts as functional, cell-based. The gist of the method: as §3
Assay [8] has as its system A10. Briefly: Induction of actin microfilament disrupting activity in rat A10 cells at 45 uM after 24 hrs. It is filed as functional, cell-based. In short, it runs like this:
(§4)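 A-10 rat aortic smooth muscle cells on glass coverslips in BME with 10% fetal calf serum, treated 24 h. Fixed in 3% paraformaldehyde, permeabilised with 0.2% Triton X-100, reduced with sodium borohydride. Actin stained 45 min with 100 nM TRITC-phalloidin, DNA with DAPI. Examined by fluorescence microscopy.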

Assay [9] concerns A10. Briefly: Induction of actin microfilament disrupting activity in rat A10 cells at 113 uM after 24 hrs. It is filed as functional, cell-based. In short, it runs like this: as §4
Assay [10] deals with MDA-MB-435. Briefly: Cell cycle arrest in human MDA-MB-435 cells assessed as accumulation at G1 phase at 20 uM after 24 hrs by flow cytometry. It counts as functional. The gist of the method:
(§5)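 MDA-MB-435 cells grown in IMEM with 10% FBS and gentamycin. Exposed 24 h to vehicle or sample, harvested and stained with Krishan's reagent. Propidium iodide intensity read by flow cytometry, with quality-control samples each run. Percentage of cells in each cycle phase fitted by manual analysis.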
A general note: In flow cytometry, cells or beads pass a laser one at a time.

Assay [11] deals with MDA-MB-435. Briefly: Cell cycle arrest in human MDA-MB-435 cells assessed as accumulation at S phase at 20 uM after 24 hrs by flow cytometry. It counts as functional. The gist of the method: as §5
The test system of assay [12] is MDA-MB-435. Briefly: Cell cycle arrest in human MDA-MB-435 cells assessed as accumulation at G2/M phase at 20 uM after 24 hrs by flow cytometry. It is filed as functional. The gist of the method:
as §5

For assay [13], the system named is NCI-H460. The experiment in a line: Cytotoxicity against human NCI-H460 cells at 45 uM after 48 hrs by MTT assay. It is filed as functional, cell-based. In short, it runs like this:
as §1

Assay [14] has as its system MDA-MB-435. Briefly: Cytotoxicity against human MDA-MB-435 cells at 450 uM after 48 hrs by SRB assay. It is filed as functional, cell-based. The gist of the method:
as §2
For orientation: Sulforhodamine B stains cellular protein and so reports cell mass.

The target in assay [15] is Delta-type opioid receptor (Homo sapiens) (UniProt P41143). Briefly: Displacement of [3H][D-Ala2,D-Leu5]enkephalin from human cloned delta opioid receptor at 10 uM. In short, it runs like this: (§6)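 Receptor screen run by the NIMH Psychoactive Drug Screening Program. Each compound at 10 μM incubated with the relevant receptor preparation; percent inhibition of radioligand binding determined.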

Assay [16] is described as follows: Displacement of radiolabeled MK801 from NMDA receptor at 10 uM. The gist of the method: as §6
The target in assay [17] is Delta-type opioid receptor (Homo sapiens) (UniProt P41143). The experiment in a line: Agonist activity at human delta opioid receptor expressed in CHO cells assessed as inhibition of forskolin-stimulated adenylyl cyclase relative to [D-Pen2,D-Pen5]-enkephalin. It is filed as functional, cell-based. In short, it runs like this:
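δ-Opioid receptor-expressing CHO cells washed with serum-free F12 Ham's medium, labelled 8 h with 1.2 μCi [3H]adenine. Then 40 min at 37 °C with 50 μM Ro20-1724, peptidase inhibitors (10 μM bestatin, 30 μM captopril, 50 μM L-leucyl-L-leucine), 50 μM forskolin and varied ligand concentrations. [3H]cAMP isolated on cation-exchange resin and alumina, counted with [14C]cAMP recovery correction.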

Calls of active or inactive are those of the source. The calls are words filed in the database; no cut-off is given here.

Delta-type opioid receptor (Homo sapiens), sequence (P41143 whole entry): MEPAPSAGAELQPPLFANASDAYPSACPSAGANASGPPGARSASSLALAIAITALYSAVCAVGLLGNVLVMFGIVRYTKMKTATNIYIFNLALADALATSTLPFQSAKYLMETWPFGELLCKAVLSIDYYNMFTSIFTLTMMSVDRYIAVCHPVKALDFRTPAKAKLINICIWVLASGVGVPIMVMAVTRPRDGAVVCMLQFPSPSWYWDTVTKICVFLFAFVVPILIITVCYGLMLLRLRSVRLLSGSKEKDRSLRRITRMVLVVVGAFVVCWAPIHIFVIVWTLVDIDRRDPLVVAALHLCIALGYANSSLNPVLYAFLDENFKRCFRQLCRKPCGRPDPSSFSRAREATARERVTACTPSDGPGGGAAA

As for `Nc1ncc(-c2ccccc2)c2ccncc12` [LOPHOCLADINE B], the outcome in the assay on N2a, with A10 [8] and in the assay with A10 [9] was inactive. The IC50 in the assay on MDA-MB-435 [1] came out at 3.1 µM; with NCI-H460 [2], 64.6 µM. In addition, the outcome in the assay with NCI-H460 [3], with A10 [6] and in the assay on A10 [7] was Active. The Activity worked out at 80% in the assay with NCI-H460 [4], 19.8% in the assay on MDA-MB-435 [10], 8% in the assay on MDA-MB-435 [11] and 72.2% in the assay with MDA-MB-435 [12]. At 45 µM the inhibition in the assay with A10 [5] was 85%.
With `O=c1[nH]cc(-c2ccccc2)c2ccncc12`, the result (in the assay on NCI-H460 [13]; with N2a; in the assay on MDA-MB-435 [14]; in assay [17]) was inactive. Also, the inhibition in assay [15] and in assay [16] was 50% each time.
